From ChEMBL document CHEMBL1138496, “Synthesis and evaluation of a novel indoledione class of long chain fatty acid elongase 6 (ELOVL6) inhibitors” (J Med Chem, 2009)

Legend:
[1] = target: T1, Very long chain fatty acid elongase 3 (Homo sapiens, UniProt Q9HB03); experiment: Inhibition of human ELOVL3 expressed in african green monkey COS7 cells assessed as stearoyl-CoA elongation; type: cell-based, COS-7
T1 sequence (Q9HB03 whole entry): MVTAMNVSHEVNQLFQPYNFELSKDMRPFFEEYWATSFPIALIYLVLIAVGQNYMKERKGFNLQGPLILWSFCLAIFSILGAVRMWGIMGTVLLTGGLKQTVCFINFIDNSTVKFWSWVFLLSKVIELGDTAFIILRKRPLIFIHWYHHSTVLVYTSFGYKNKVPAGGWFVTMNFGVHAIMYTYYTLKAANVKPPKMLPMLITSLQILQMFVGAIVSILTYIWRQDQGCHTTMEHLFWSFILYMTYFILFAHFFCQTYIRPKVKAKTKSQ
Procedure, shortened: (§1)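 IC50 against each ELOVL subtype, each with its own fatty acyl-CoA substrate. Human ELOVL6 used palmitoyl-CoA elongation. Radioactive ELOVL6 products were detected with recombinant histidine-tagged ACBP as a probe. Values are mean ± SE, n ≥ 3.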

[2] = target: T2, Very long chain fatty acid elongase 6 (Homo sapiens, UniProt Q9H5J4); experiment: Inhibition of human ELOVL6 expressed in african green monkey COS7 cells assessed as palmitoyl-CoA elongation; type: cell-based, COS-7; procedure, shortened: as §1
T2 sequence (Q9H5J4 whole entry): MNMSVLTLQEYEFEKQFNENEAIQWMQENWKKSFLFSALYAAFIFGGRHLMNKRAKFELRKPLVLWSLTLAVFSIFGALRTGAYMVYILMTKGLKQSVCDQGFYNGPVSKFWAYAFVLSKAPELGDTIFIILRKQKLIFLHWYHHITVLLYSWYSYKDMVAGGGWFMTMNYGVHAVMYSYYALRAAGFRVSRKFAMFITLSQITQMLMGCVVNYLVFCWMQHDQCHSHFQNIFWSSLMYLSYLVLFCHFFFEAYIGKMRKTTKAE

[3] = Plasma concentration in mouse at 1 mg/kg, po after 4 hrs; type: ADME, organism-based; parameters: dose 1 mg/kg, route oral
Procedure, shortened: (§2)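 Compound was given orally at 1 mg/kg to mice. Plasma levels were sampled at 2, 4, 8 and 24 h. Values are the mean of n = 3 animals.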

[4] = target: T3, Very long chain fatty acid elongase 6 (Mus musculus, UniProt Q920L5); experiment: Inhibition of mouse ELOVL6 expressed in african green monkey COS7 cells; type: cell-based, COS-7; procedure, shortened: as §1
T3 sequence (Q920L5 whole entry): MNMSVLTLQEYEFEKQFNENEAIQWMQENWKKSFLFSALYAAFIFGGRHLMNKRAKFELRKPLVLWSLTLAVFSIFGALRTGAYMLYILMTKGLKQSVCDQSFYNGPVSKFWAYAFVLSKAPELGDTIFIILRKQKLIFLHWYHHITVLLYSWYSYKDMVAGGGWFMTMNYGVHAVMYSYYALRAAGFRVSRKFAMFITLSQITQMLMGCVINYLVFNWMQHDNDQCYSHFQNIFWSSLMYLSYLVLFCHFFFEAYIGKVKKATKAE

[5] = Plasma concentration in mouse at 1 mg/kg, po after 24 hrs; type: ADME, organism-based; parameters: dose 1 mg/kg, route oral; procedure, shortened: as §2
[6] = target: T4, Very long chain fatty acid elongase 1 (Homo sapiens, UniProt Q9BW60); experiment: Inhibition of human ELOVL1 expressed in african green monkey COS7 cells; type: cell-based, COS-7; procedure, shortened: as §1
T4 sequence (Q9BW60 whole entry): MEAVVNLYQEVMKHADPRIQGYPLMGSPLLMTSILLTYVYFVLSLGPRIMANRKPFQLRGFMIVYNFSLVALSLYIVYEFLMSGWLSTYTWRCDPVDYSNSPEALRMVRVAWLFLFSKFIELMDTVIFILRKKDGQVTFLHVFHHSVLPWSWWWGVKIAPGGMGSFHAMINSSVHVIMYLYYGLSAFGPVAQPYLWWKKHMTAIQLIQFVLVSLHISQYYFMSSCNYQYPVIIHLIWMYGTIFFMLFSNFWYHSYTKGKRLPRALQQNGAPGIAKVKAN

[7] = target: T5, Very long chain fatty acid elongase 2 (Homo sapiens, UniProt Q9NXB9); experiment: Inhibition of human ELOVL2 expressed in african green monkey COS7 cells; type: cell-based, COS-7; procedure, shortened: as §1
T5 sequence (Q9NXB9 whole entry): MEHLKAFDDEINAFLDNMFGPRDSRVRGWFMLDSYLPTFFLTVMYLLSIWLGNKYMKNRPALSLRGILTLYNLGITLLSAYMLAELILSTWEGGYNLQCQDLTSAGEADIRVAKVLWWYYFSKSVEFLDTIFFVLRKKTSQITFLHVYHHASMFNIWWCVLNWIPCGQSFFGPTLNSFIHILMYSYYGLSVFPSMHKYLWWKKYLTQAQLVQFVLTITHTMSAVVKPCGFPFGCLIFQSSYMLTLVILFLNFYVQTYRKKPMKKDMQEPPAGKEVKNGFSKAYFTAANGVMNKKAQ

[8] = Plasma concentration in mouse at 10 mg/kg, po after 2 hrs; type: ADME, organism-based; parameters: dose 10 mg/kg, route oral
[9] = Drug level in mouse liver at 10 mg/kg, po after 2 hrs; type: ADME, organism-based; parameters: dose 10 mg/kg, route oral; conditions: read-out: Drug uptake
[10] = tested on: Mus musculus; experiment: Inhibition of ELOVL6 activity in po dosed C57BL/6J mouse liver assessed as […] administered 1 hr before [1-14C]palmitic acid measured after 2 hrs; type: functional, organism-based
[11] = target: T6, Very long chain fatty acid elongase 5 (Homo sapiens, UniProt Q9NYP7); experiment: Inhibition of human ELOVL5 expressed in african green monkey COS7 cells; type: cell-based, COS-7; procedure, shortened: as §1
T6 sequence (Q9NYP7 whole entry): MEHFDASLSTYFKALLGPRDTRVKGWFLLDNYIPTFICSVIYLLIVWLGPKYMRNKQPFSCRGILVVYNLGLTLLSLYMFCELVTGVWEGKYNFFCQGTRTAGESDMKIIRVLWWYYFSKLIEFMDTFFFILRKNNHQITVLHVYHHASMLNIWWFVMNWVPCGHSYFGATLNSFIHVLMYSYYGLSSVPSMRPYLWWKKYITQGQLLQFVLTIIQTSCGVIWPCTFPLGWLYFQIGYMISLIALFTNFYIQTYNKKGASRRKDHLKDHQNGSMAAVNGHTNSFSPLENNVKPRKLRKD

[12] = Plasma concentration in mouse at 1 mg/kg, po after 2 hrs; type: ADME, organism-based; parameters: dose 1 mg/kg, route oral; procedure, shortened: as §2
[13] = Plasma concentration in mouse at 1 mg/kg, po after 8 hrs; type: ADME, organism-based; parameters: dose 1 mg/kg, route oral; procedure, shortened: as §2
[14] = target: T7, Very long chain fatty acid elongase 3 (Mus musculus, UniProt O35949); experiment: Inhibition of mouse ELOVL3 expressed in african green monkey COS7 cells; type: cell-based, COS-7; procedure, shortened: as §1
T7 sequence (O35949 whole entry): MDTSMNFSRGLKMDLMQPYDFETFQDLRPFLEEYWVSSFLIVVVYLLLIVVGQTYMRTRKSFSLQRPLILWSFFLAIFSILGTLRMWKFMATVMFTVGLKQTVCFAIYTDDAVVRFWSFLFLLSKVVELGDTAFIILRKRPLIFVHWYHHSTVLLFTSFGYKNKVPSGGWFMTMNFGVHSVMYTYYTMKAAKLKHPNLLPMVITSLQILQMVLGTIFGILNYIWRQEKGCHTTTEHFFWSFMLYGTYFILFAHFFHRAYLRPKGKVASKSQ

Row | Compound | IC50 [1] [nM] | IC50 [2] [nM] | also measured
1 | Cc1[nH]n(-c2ccccc2)c(=O)c1C1(C(F)(F)F)C(=O)N(c2ccccc2)C2=C1C(=O)CC(C)C2 (stereo unspecified) |  | 704 | 
2 | Cc1[nH]n(-c2ccccc2)c(=O)c1C1(C(F)(F)F)C(=O)N(c2ccccc2)C2=C1C(=O)CC1(CCC1)C2 (stereo unspecified) |  | 123 | 
3 | Cc1[nH]n(-c2ccccc2)c(=O)c1C1(C(F)(F)F)C(=O)N(c2ccccc2)C2=C1C(=O)CCC2 (stereo unspecified) |  | 4500 | 
4 | CC(C)c1[nH]n(-c2ccccc2)c(=O)c1C1(C(F)(F)F)C(=O)N(c2ccccc2)C2=C1C(=O)CC(C)(C)C2 (stereo unspecified) |  | > 10000 | 
5 | Cc1[nH]n(-c2ccccc2)c(=O)c1C1(C(F)(F)F)C(=O)N(c2ccccc2)C2=C1C(=O)CC(c1ccccc1)C2 (stereo unspecified) |  | 6260 | 
6 | Cc1[nH]n(C(C)C)c(=O)c1C1(C(F)(F)F)C(=O)N(c2ccccc2)C2=C1C(=O)CC(C)(C)C2 (stereo unspecified) |  | > 10000 | 
7 | Cc1[nH]n(C2CCCCC2)c(=O)c1C1(C(F)(F)F)C(=O)N(c2ccccc2)C2=C1C(=O)CC(C)(C)C2 (stereo unspecified) |  | > 10000 | 

Continued, in another order:

Row | IC50 [1] [nM] | IC50 [2] [nM] | Compound | also measured
8 | 375 |  | Cc1ccc(-n2[nH]c(C)c(C3(C(F)(F)F)C(=O)N(c4ccccc4)C4=C3C(=O)CC(C)(C)C4)c2=O)cc1 (stereo unspecified) | 
9 | 1100 |  | Cc1[nH]n(-c2ccc(C#N)cc2)c(=O)c1C1(C(F)(F)F)C(=O)N(c2ccccc2)C2=C1C(=O)CC(C)(C)C2 (stereo unspecified) | 
10 | 221 |  | Cc1[nH]n(-c2ccc(Cl)cc2)c(=O)c1C1(C(F)(F)F)C(=O)N(c2ccccc2)C2=C1C(=O)CC(C)(C)C2 (stereo unspecified) | 
11 |  | 2020 | Cc1[nH]n(C)c(=O)c1C1(C(F)(F)F)C(=O)N(c2ccccc2)C2=C1C(=O)CC(C)(C)C2 (stereo unspecified) | 
12 | 59 |  | Cc1[nH]n(-c2ccc(C(C)C)cc2)c(=O)c1C1(C(F)(F)F)C(=O)N(c2ccccc2)C2=C1C(=O)CC(C)(C)C2 (stereo unspecified) | 
13 | 337 |  | Cc1[nH]n(-c2ccc(OC(F)(F)F)cc2)c(=O)c1C1(C(F)(F)F)C(=O)N(c2ccccc2)C2=C1C(=O)CC(C)(C)C2 (stereo unspecified) | concentration at 4 h [3]: 2.8 µM; IC50 [4]: 31 nM; concentration at 24 h [5]: 0.4 µM; IC50 [6]: > 10000 nM; IC50 [7]: > 10000 nM; concentration at 2 h [8]: 30 µM; concentration at 2 h [9]: 50 µM; Activity [10]: Dose-dependent effect; IC50 [11]: > 10000 nM; concentration at 2 h [12]: 3.4 µM; concentration at 8 h [13]: 1.4 µM; IC50 [14]: 194 nM
14 | 503 |  | COc1ccc(-n2[nH]c(C)c(C3(C(F)(F)F)C(=O)N(c4ccccc4)C4=C3C(=O)CC(C)(C)C4)c2=O)cc1 (stereo unspecified) | 
